pIC50: −log10 of the molar value.
Target: T1, Renin (Homo sapiens, UniProt P00797)
T1 sequence (P00797 whole entry): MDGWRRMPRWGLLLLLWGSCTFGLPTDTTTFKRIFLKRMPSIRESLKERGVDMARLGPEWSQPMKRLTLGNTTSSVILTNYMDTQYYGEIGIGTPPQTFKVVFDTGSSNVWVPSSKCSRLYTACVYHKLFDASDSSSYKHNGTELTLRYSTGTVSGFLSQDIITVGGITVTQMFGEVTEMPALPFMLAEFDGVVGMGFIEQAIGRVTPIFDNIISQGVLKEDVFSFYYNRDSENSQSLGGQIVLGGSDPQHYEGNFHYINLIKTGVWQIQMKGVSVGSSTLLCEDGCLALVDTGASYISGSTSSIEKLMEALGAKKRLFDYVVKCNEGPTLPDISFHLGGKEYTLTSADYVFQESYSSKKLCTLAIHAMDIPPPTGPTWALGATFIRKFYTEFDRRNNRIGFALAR
Assay: Inhibitory activity against human renin
Procedure, shortened: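 It was incubated 2 h at 37 °C with compound added in DMSO. Angiotensin I generated, linear over this period, was corrected for endogenous AI and expressed as percent of DMSO control. IC50 was estimated from semilog plots of three or more concentrations.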

| SMILES | pIC50 |
| --- | --- |
| CC(C)C[C@H](CC(O)[C@H](CC1CCCCC1)NC(=O)OC(C)(C)C)C(=O)N[C@@H](CC(C)C)C(O)CC(=O)N[C@@H](CC(C)C)C(=O)NCc1ccccc1 (stereo not given in full) | 5.42 |
| CC(C)C[C@H](NC(=O)CC(O)[C@H](CC(C)C)NC(=O)[C@H](Cc1ccccc1)CC(O)[C@H](CC(C)C)NC(=O)OCc1ccccc1)C(=O)NCc1ccccc1 (stereo not given in full) | 5.08 |
| CC(C)C[C@H](NC(=O)CC(O)[C@H](CC(C)C)NC(=O)CCC(=O)[C@H](Cc1ccccc1)NC(=O)OC(C)(C)C)C(=O)NCc1ccccc1 (stereo not given in full) | 4.68 |
| CC(C)C[C@H](CC(O)[C@H](CC(C)C)NC(=O)OCc1ccccc1)C(=O)N[C@@H](CC(C)C)C(O)CC(=O)N[C@@H](CC(C)C)C(=O)NCc1ccccc1 (stereo not given in full) | 5.17 |
| CC(C)C[C@H](NC(=O)CC(O)[C@H](CC(C)C)NC(=O)CCC[C@H](Cc1ccccc1)NC(=O)OC(C)(C)C)C(=O)NCc1ccccc1 (stereo not given in full) | 4.64 |
| CC(C)C[C@H](NC(=O)C[C@@H](O)C(CC1CCCCC1)NC(=O)CC1OC1[C@H](Cc1ccccc1)NC(=O)OC(C)(C)C)C(=O)NCc1cccc(CN)c1 (stereo not given in full) | 6.49 |
| CC(C)C[C@H](NC(=O)C[C@@H](O)C(CC1CCCCC1)NC(=O)/C=C/C(O)[C@H](Cc1ccccc1)NC(=O)OC(C)(C)C)C(=O)NCc1ccccc1 (stereo not given in full) | 7.05 |
| CC(C)C[C@H](NC(=O)CC(O)[C@H](CC(C)C)NC(=O)[C@H](Cc1c[nH]cn1)NC[C@H](Cc1ccccc1)NC(=O)OC(C)(C)C)C(=O)NCc1ccccc1 (stereo not given in full) | 5.42 |
| CC(C)C[C@H](NC(=O)CC(O)[C@H](CC(C)C)NC(=O)CC(O)C(O)[C@H](CC1CCCCC1)NC(=O)OC(C)(C)C)C(=O)NCc1ccccc1 (stereo not given in full) | 5.19 |
| CC(C)C[C@H](NC(=O)CC(O)[C@H](CC(C)C)NC(=O)CCC(O)[C@H](CC(C)C)NC(=O)OCc1ccccc1)C(=O)NCc1ccccc1 (stereo not given in full) | 5.40 |
| CC(C)C[C@H](NC(=O)CC(O)[C@H](CC(C)C)NC(=O)[C@H](Cc1cnc[nH]1)N(O)C[C@H](Cc1ccccc1)NC(=O)OC(C)(C)C)C(=O)NCc1ccccc1 (stereo not given in full) | 5.19 |
| CC(C)C[C@H](NC(=O)CC(O)[C@H](CC(C)C)NC(=O)[C@H](Cc1c[nH]cn1)CC(O)[C@H](Cc1ccccc1)NC(=O)OC(C)(C)C)C(=O)NCc1ccccc1 (stereo not given in full) | 6.11 |
| CC(C)CC(=O)N[C@@H](Cc1ccccc1)CS(=O)(=O)[C@@H](Cc1ccccc1)C(=O)N[C@@H](CC(C)C)C(O)CC(=O)N[C@@H](C)C(=O)N[C@@H](CC(C)C)C(O)CC(=O)NCc1ccccc1 (stereo not given in full) | 5.82 |
| CC(C)C[C@H](NC(=O)CC(O)[C@H](CC(C)C)NC(=O)[C@H](Cc1ccccc1)NC[C@H](Cc1ccccc1)NC(=O)OC(C)(C)C)C(=O)NCc1ccccc1 (stereo not given in full) | 5.38 |
| CC(C)C[C@H](NC(=O)CC(O)[C@H](CC(C)C)NC(=O)C/C=C/[C@H](Cc1ccccc1)NC(=O)OC(C)(C)C)C(=O)NCc1ccccc1 (stereo not given in full) | 5.15 |
| CC(C)C[C@H](NC(=O)C[C@@H](O)C(Cc1ccccc1)NC(=O)C/C=C/[C@H](Cc1ccccc1)NC(=O)OC(C)(C)C)C(=O)NCc1ccccc1 (stereo not given in full) | 5.04 |
| CC(C)C[C@H](NC(=O)CC(O)[C@H](CC(C)C)NC(=O)[C@H](Cc1ccccc1)N(O)C[C@H](Cc1ccccc1)NC(=O)OC(C)(C)C)C(=O)NCc1ccccc1 (stereo not given in full) | 4.74 |
| CC(C)C[C@H](NC(=O)CC(O)[C@H](CC(C)C)NC(=O)[C@H](Cc1ccccc1)[S+]([O-])C[C@H](Cc1ccccc1)NC(=O)OC(C)(C)C)C(=O)NCc1ccccc1 (stereo not given in full) | 5.27 |
| CC(C)C[C@H](NC(=O)C[C@@H](O)C(Cc1ccccc1)NC(=O)CC1OC1[C@H](Cc1ccccc1)NC(=O)OC(C)(C)C)C(=O)NCc1ccccc1 (stereo not given in full) | 5.36 |
| CC(C)CC(=O)N[C@@H](Cc1ccccc1)C1OC1CC(=O)N[C@@H](CC(C)C)C(O)CC(=O)N[C@@H](CC(C)C)C(=O)NCc1ccccc1 (stereo not given in full) | 4.54 |
| CC(C)C[C@H](NC(=O)CC(O)[C@H](CC(C)C)NC(=O)[C@H](Cc1cnc[nH]1)NC[C@H](CC1CCCCC1)NC(=O)OC(C)(C)C)C(=O)NCc1ccccc1 (stereo not given in full) | 5.00 |
| CC(C)CC(=O)N[C@H](CN[C@H](C(=O)N[C@@H](CC(C)C)C(O)CC(=O)N[C@@H](CC(C)C)C(=O)NCc1ccccc1)C(C)C)C(C)C (stereo not given in full) | 4.82 |

| SMILES | pIC50 |
| --- | --- |
| CC(C)C[C@H](NC(=O)C[C@@H](O)C(CC1CCCCC1)NC(=O)CCC[C@H](Cc1ccccc1)NC(=O)OC(C)(C)C)C(=O)NCc1cccc(CN)c1 (stereo not given in full) | 6.20 |
| CC(C)C[C@H](NC(=O)CC(O)[C@H](CC(C)C)NC(=O)/C=C/C(O)[C@H](Cc1ccccc1)NC(=O)OC(C)(C)C)C(=O)NCc1ccccc1 (stereo not given in full) | 5.68 |
| CC(C)C[C@H](NC(=O)C[C@@H](O)C(CC1CCCCC1)NC(=O)CC1OC1[C@H](Cc1ccccc1)NC(=O)OC(C)(C)C)C(=O)NCc1ccccc1 (stereo not given in full) | 6.28 |
| CC(C)C[C@H](CC(=O)[C@H](CC1CCCCC1)NC(=O)OC(C)(C)C)C(=O)N[C@@H](CC(C)C)C(O)CC(=O)N[C@@H](CC(C)C)C(=O)NCc1ccccc1 (stereo not given in full) | 4.59 |
| CC(C)CC(=O)N[C@H](CSCC(=O)N[C@@H](CC(C)C)C(O)CC(=O)N[C@@H](CC(C)C)C(=O)NCc1ccccc1)Cc1ccccc1 (stereo not given in full) | 4.74 |
| CC(C)C[C@H](NC(=O)CC(O)[C@H](CC(C)C)NC(=O)C(O)C(O)C(O)[C@H](Cc1ccccc1)NC(=O)OC(C)(C)C)C(=O)NCc1ccccc1 (stereo not given in full) | 4.96 |
| CC(C)C[C@H](NC(=O)C[C@@H](O)C(CC1CCCCC1)NC(=O)[C@H](Cc1cnc[nH]1)NC[C@H](Cc1ccccc1)NC(=O)OC(C)(C)C)C(=O)NCc1ccccc1 (stereo not given in full) | 6.70 |
| CC(C)C[C@H](NC(=O)C[C@@H](O)C(CC1CCCCC1)NC(=O)CCC(O)[C@H](Cc1ccccc1)NC(=O)OC(C)(C)C)C(=O)NCc1ccccc1 (stereo not given in full) | 7.21 |
| CC(C)CC(=O)N[C@H](CS[C@@H](Cc1ccccc1)C(=O)N[C@@H](CC(C)C)C(O)CC(=O)N[C@@H](C)C(=O)N[C@@H](CC(C)C)C(O)CC(=O)NCc1ccccc1)Cc1ccccc1 (stereo not given in full) | 5.13 |
| CC(C)C[C@H](NC(=O)CC(O)[C@H](CC(C)C)NC(=O)CC(O)C(O)[C@H](Cc1ccccc1)NC(=O)OC(C)(C)C)C(=O)NCc1ccccc1 (stereo not given in full) | 5.85 |
| CC(C)CC(=O)N[C@H](/C=C/CC(=O)N[C@@H](CC(C)C)C(O)CC(=O)N[C@@H](CC(C)C)C(=O)NCc1ccccc1)Cc1ccccc1 (stereo not given in full) | 4.89 |
| CC(C)C[C@H](NC(=O)CC(O)[C@H](CC(C)C)NC(=O)C/C=C\[C@H](Cc1ccccc1)NC(=O)OC(C)(C)C)C(=O)NCc1ccccc1 (stereo not given in full) | < 4.00 |
| CC(C)CC(=O)N[C@@H](Cc1ccccc1)C[S+]([O-])[C@@H](Cc1ccccc1)C(=O)N[C@@H](CC(C)C)C(O)CC(=O)N[C@@H](C)C(=O)N[C@@H](CC(C)C)C(O)CC(=O)NCc1ccccc1 (stereo not given in full) | 5.70 |
| CC(C)C[C@H](NC(=O)C[C@@H](O)C(CC1CCCCC1)NC(=O)CCC(O)[C@H](Cc1ccccc1)NC(=O)OC(C)(C)C)C(=O)NCc1ccc(CN)cc1 (stereo not given in full) | 7.66 |
| CC(C)C[C@H](NC(=O)CC(O)[C@H](CC(C)C)NC(=O)[C@@H](CC(=O)[C@H](Cc1ccccc1)NC(=O)OCc1ccccc1)Cc1ccccc1)C(=O)NCc1ccccc1 (stereo not given in full) | 4.64 |
| CC(C)C[C@H](NC(=O)OCc1ccccc1)C(=O)C[C@@H](Cc1ccccc1)C(=O)N[C@@H](CC(C)C)C(O)CC(=O)N[C@@H](CC(C)C)C(=O)NCc1ccccc1 (stereo not given in full) | 4.96 |
| CC(C)C[C@H](NC(=O)CC(O)[C@H](CC(C)C)NC(=O)[C@H](Cc1ccccc1)CC(O)[C@H](Cc1ccccc1)NC(=O)OCc1ccccc1)C(=O)NCc1ccccc1 (stereo not given in full) | 5.43 |
| CC(C)C[C@H](NC(=O)C[C@@H](O)C(CC1CCCCC1)NC(=O)C/C=C/[C@H](Cc1ccccc1)NC(=O)OC(C)(C)C)C(=O)NCc1ccccc1 (stereo not given in full) | 5.89 |
| CC(C)C[C@H](NC(=O)C[C@@H](O)C(CC1CCCCC1)NC(=O)/C=C/C(O)[C@H](Cc1ccccc1)NC(=O)OC(C)(C)C)C(=O)NCc1ccc(CNC(=O)OCc2ccccc2)cc1 (stereo not given in full) | 6.33 |
| CC(C)C[C@H](NC(=O)[C@H](C)NC(=O)CC(O)[C@H](CC(C)C)NC(=O)[C@H](Cc1ccccc1)[S+]([O-])C[C@H](Cc1ccccc1)NC(=O)OC(C)(C)C)C(O)CC(=O)NCc1ccccc1 (stereo not given in full) | 5.25 |
| CC(C)C[C@H](NC(=O)CC(O)[C@H](CC(C)C)NC(=O)CC1OC1[C@H](Cc1ccccc1)NC(=O)OC(C)(C)C)C(=O)NCc1ccccc1 (stereo in doubt; 32) | 5.92 |
| CC(C)C[C@H](NC(=O)CC(O)[C@H](CC(C)C)NC(=O)CC1OC1[C@H](Cc1ccccc1)NC(=O)OC(C)(C)C)C(=O)NCc1ccccc1 (stereo in doubt; 37) | < 4.00 |

Target: Renin (monkey)
Assay: The compound was tested in vitro for inhibitory activity against Renin in monkey plasma

| pIC50 | SMILES |
| --- | --- |
| 5.96 | CC(C)C[C@H](NC(=O)CC(O)[C@H](CC(C)C)NC(=O)CNC(=O)[C@H](Cc1ccccc1)NC(=O)OC(C)(C)C)C(=O)NCc1ccccc1 (stereo not given in full) |
